Data reported in ChEMBL document CHEMBL4138078, “Structure-based virtual screening and optimization of modulators targeting Hsp90-Cdc37 interaction” (Eur J Med Chem, 2017).
The source made the active and inactive calls. The calls are words filed in the database; no cut-off is given here.

How the values were obtained:
SK-BR-3 [1] = assay: Antiproliferative activity against human SKBR3 cells at 10 uM after 72 hrs by MTT assay relative to control; format: functional
MCF7 [2] = assay: Antiproliferative activity against human MCF7 cells at 10 uM after 72 hrs by MTT assay relative to control; format: functional
Homo sapiens [3] = organism: Homo sapiens; assay: Inhibition of full length His-tagged HSP90/GST-tagged Cdc37 (unknown origin) interaction at 10 uM after 1 hr by HTRF assay relative to control
Homo sapiens [4] = organism: Homo sapiens; assay: Inhibition of HSP90/Cdc37 protein-protein interaction in human SKBR3 cells assessed as decrease in Akt level after 24 hrs by Western blot analysis; format: cell-based
In short: (§1)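 SKBR-3 cells treated with compound at 1, 10 and 50 μM for 24 h. After a PBS rinse and trypsinisation, cells lysed in Tris-HCl pH 7.5 buffer with NaCl, EDTA, NP-40, PMSF, NaF and DTT; lysate spun 12000 rpm, 10 min, 4 °C. Protein by BCA, equal loads on SDS-PAGE. Probed for Hsp90, Akt, Cdk4, β-actin; DyLight 800 secondary, infrared imaging.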

Homo sapiens [5] = organism: Homo sapiens; assay: Inhibition of full length His-tagged HSP90/GST-tagged Cdc37 (unknown origin) interaction at 100 uM after 1 hr by HTRF assay relative to control
In short: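 HTRF assay using His-tagged full-length Hsp90 and GST-tagged Cdc37 M, each 250 nM final, in PBS with an extra 400 mM KF, pH 7.4. Compound incubated 1 h at 37 °C. Anti-GST-Cryptate and anti-6His-XL665 then added, 0.5 h at 37 °C. Ex 320 nm; ratio = (665/620 nm) × 10000. No-compound negative control and reagent-only blank.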

SK-BR-3 [6] = assay: Effect on HSP90 level in human SKBR3 cells at 1 to 50 uM after 24 hrs by Western blot analysis; format: functional, cell-based; in short: as §1
Homo sapiens [7] = organism: Homo sapiens; assay: Inhibition of N-terminal GST-tagged HSP90/Cdc37 (unknown origin) interaction expressed in Escherichia coli at 20 uM preincubated with Cdc37 for 1 hr followed by addition to HSP90 by GST-pull down assay
In short: (§2)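 Pull-down with 10 μg GST-Hsp90 N-terminal domain immobilised as bait on glutathione resin spin columns. Compound incubated with Cdc37 for 1 h at 37 °C, then added to the columns. Loading buffer 25 mM Tris, 0.15 M NaCl, pH 7.2; elution with extra 10 mM reduced glutathione; spins 1 min at 1,000 × g, 4 °C. Eluate analysed by SDS-PAGE and anti-GST/anti-His western blot.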

Homo sapiens [8] = organism: Homo sapiens; assay: Inhibition of HSP90/Cdc37 protein-protein interaction in human SKBR3 cells assessed as decrease in CDK4 level after 24 hrs by Western blot analysis; format: cell-based; in short: as §1
A549 [9] = assay: Antiproliferative activity against human A549 cells at 10 uM after 72 hrs by MTT assay relative to control; format: functional
MCF7 [10] = assay: Antiproliferative activity against human MCF7 cells after 72 hrs by MTT assay; format: functional, cell-based; settings: MCF7, 72 h
In short: (§3)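 Cells seeded at 10000/well and left 24 h, then exposed to compounds in DMSO (200 μM down to 0.823 μM, three-fold steps) for 72 h at 37 °C. Viability was read by MTT (5 mg/mL in PBS) with formazan dissolved in DMSO, OD at 490 nm. IC50 was taken from parallel experiments as mean ± SD. Media: MCF-7 in MEM, SKBR-3 in RPMI-1640, A549 in F12K, each with 10% FCS.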

SK-BR-3 [11] = assay: Antiproliferative activity against human SKBR3 cells after 72 hrs by MTT assay; format: functional, cell-based; settings: SK-BR-3, 72 h; in short: as §3
[12] = Inhibition of full length His-tagged HSP90/GST-tagged Cdc37 (unknown origin) interaction after 1 hr by HTRF assay; parameters: species or system Homo sapiens
In short: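 Final 250 nM each of His-Hsp90 (full length) and GST-Cdc37 M in PBS with extra 400 mM KF, pH 7.4. Compound added (300 μM to 1.23 μM, three-fold steps), 1 h at 37 °C. Anti-GST-cryptate and anti-6His-XL665 added, 0.5 h at 37 °C. TR-FRET read at ex 320 nm, em 665/620 nm, ratio ×10000. No-compound and reagent-only controls included.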

Homo sapiens [13] = organism: Homo sapiens; assay: Inhibition of N-terminal GST-tagged HSP90/Cdc37 (unknown origin) interaction expressed in Escherichia coli preincubated with Cdc37 for 1 hr followed by addition to HSP90 by GST-pull down assay; in short: as §2
A549 [14] = assay: Antiproliferative activity against human A549 cells after 72 hrs by MTT assay; format: functional, cell-based; settings: A549, 72 h; in short: as §3
Heat shock protein HSP90 = Heat shock protein HSP90 (Homo sapiens, UniProt P07900+P08238); assay: Binding affinity to N-terminal GST-tagged HSP90 (unknown origin) expressed in Escherichia coli by biolayer interferometry analysis

| SMILES | Activity (SK-BR-3 [1]) | Activity (MCF7 [2]) | inhibition (Homo sapiens [3]) | inhibition (Homo sapiens [4]) | inhibition (Homo sapiens [5]) | Activity (SK-BR-3 [6]) | inhibition (Homo sapiens [7]) | inhibition (Homo sapiens [8]) | Activity (A549 [9]) | IC50 (MCF7 [10]) | IC50 (SK-BR-3 [11]) | IC50 [12] | inhibition (Homo sapiens [13]) | IC50 (A549 [14]) | Kd (Heat shock protein HSP90) |
| --- | --- | --- | --- | --- | --- | --- | --- | --- | --- | --- | --- | --- | --- | --- | --- |
| CC1=C(O)C(=O)C=C2C1=CC=C1[C@@]2(C)CC[C@@]2(C)[C@@H]3C[C@](C)(C(=O)O)CC[C@]3(C)CC[C@]12C [CELASTROL] | 97.62% | 98.62% | 79.3% | Dose-dependent effect | 92.3% | inactive | Active | Dose-dependent effect | 95.43% | – | – | – | – | – | – |
| Cn1nccc1NS(=O)(=O)c1ccc(NC(=O)CCC(=O)Nc2ccc(S(=O)(=O)Nc3ccnn3C)cc2)cc1 | – | – | – | Dose-dependent effect | 79.4% | inactive | – | Dose-dependent effect | – | 26.4 µM | 14.7 µM | 27 to 27.4 µM | Dose-dependent effect | 38.4 µM | 40 to 40.4 µM |
